Shown are actives, neighbours in structure and some others; about 8.9% of the full set was active somewhere.
Lmaj promast – inhibitors of Leishmania major promastigote growth; AID 1063; inhibition, % at 10 µM; actives 9% (n = 200,000); Leishmania major promastigotes, resazurin fluorescence viability; in the data active = inhibition above about 50%;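 also: promastigotes grown with compound for 44 hours at 28 °C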
MT stabilize HCS – stabilizes microtubules in HeLa cells. actives 0.83% (n = 200,000). HeLa tubulin immunostaining HCS, 24 h; share of cells brighter than vehicle mean+2SD. % tubulin-high responders, % at 10 µM. AID 2205;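 active = plate Z-score above 3 for both tubulin-high and condensed-nucleus cell shares, with cell loss under 80%, at 10 µM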;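 also: anti alpha tubulin signal scored within the nucleus-defined area of each cell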
Dynein cargo inh – dynein cargo transport inhibition | actives 0.47% (n = 220,000) | 3617.4 mouse cells, GR-EGFP nuclear translocation imaging; test concentration mostly 20 µM; stimulated with dexamethasone, 1 µM; hits give low values | z-score, hits read low | AID 1381;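 active = plate z-score of nuclear minus cytoplasmic receptor signal below a set negative limit, without overly bright fluorescence or cell loss, cut at about -3.5 in these data, passing the limit was not always enough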;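 also: z-score of nuclear minus cytoplasmic ring GR-EGFP intensity difference per well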
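Buffer or medium: tetracycline-free induction medium containing charcoal-stripped FBS / Reagent: dexamethasone agonist, 1.0 µM final, for 30 min / Technique: automated 10x imaging of fixed Hoechst-stained cells / Times: induction 48 h, compound 1 h, agonist 30 min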
b-catenin transl – alters nuclear translocation of beta-catenin in HeLa cells | nuclear translocation activity, % at 5 µM | actives 0.3% (n = 190,000) | immunofluorescence imaging;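 active = nuclear translocation activity above 50% at 5 µM, with a well cell count of 50 or more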;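 also: per-cell ratio of nuclear to cytoplasmic median beta-catenin stain intensity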
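Read-out: Nuclear/cytoplasmic beta-catenin signal ratio, % activation | Assay system: Human HeLa cell line | Times: 24 h compound exposure at 37°C, 5% CO2 | Signal: Fluorescence imaging of beta-catenin antibody stain plus DAPI | Dosing: 5 µM primary, 0.02–20 µM confirmation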
HSV replic up – HSV replication enhancement. HSV replication augmentation in cells, fold increase. maximum fold increase. actives 0.005% (n = 220,000). AID 1956; in the data active = maximum fold increase above about 1.5; tested in PC3 cells
Numbers stand for hits; – = inactive; ? = inconclusive; · = not tested or not shown.

SMILES	Lmaj promast	MT stabilize HCS	Dynein cargo inh	b-catenin transl	HSV replic up
Cc1ccc(NC(=O)N2CCc3ccccc32)cc1	–	–	–	–	–
Cc1ccc(CNc2ncc(-c3ccc4c(c3)OCO4)n2C)cc1	88	–	–	–	–
O=C(Nc1nnc(SCc2ccc(F)cc2)s1)C1CC(=O)N(Cc2ccccc2)C1 (centres undefined)	54	–	–	–	–
CC1=C(C)/C(=N\OS(=O)(=O)c2ccccc2)C=CC1=O	100.5	–	–	–	–
N#Cc1nc(COc2ccc(Cl)cc2)oc1NCc1ccc2c(c1)OCO2	75	–	–	·	–
Oc1[nH]c(=S)sc1/C=C1\C(c2ccccc2)=Nc2ccccc21	82.8	–	–	·	?
Cc1cc(/C=C2\SC(=S)NC2=O)c(C)n1-c1ccc(O)cc1	·	·	–	–	–
Cc1ccc(C(OCC(O)CN2CCCCC2CO)c2ccccc2)cc1 (centres undefined)	84	–	–	–	–
O=C(Cn1cc([N+](=O)[O-])cn1)N1CCc2ccccc2C1	–	–	–	–	–
COc1ccc(Br)cc1/C(C)=N/NC1=NCCN1	52	–	–	–	–
Cc1nn2c(COc3ccc(NC(=O)c4ccccc4Cl)cc3)nnc2c2ccccc12	–	18	–	–	–
COC(=O)C1CCN(Cc2ccc(OCCCN3CCN(c4ccc([N+](=O)[O-])cc4)CC3)cc2)CC1	96	–	–	–	–
COc1ccc(CNC(=O)C2CCN(c3nc(OC)nc(OC)n3)CC2)cc1	–	–	–	–	–
Cc1c(C(=O)NCCN2CCOCC2)oc2ccc(S(=O)(=O)N3CCCCCC3)cc12	–	–	–	·	–
COC(=O)c1ccc2nc(Nc3nc4c(F)cc(F)cc4s3)sc2c1	52	–	–	–	–
NNC(=O)CSc1nnnn1-c1ccccc1	·	·	–	–	–
N=c1c2c(-c3ccccc3)c(-c3ccccc3)n(Cc3ccccc3)c2ncn1CCO	100.5	–	–	–	–
COc1ccc(N2CCN(CC(O)COc3ccc4c(c3)CCC4)CC2)cc1 (centres undefined)	92.0	–	–	·	–
C/C(=N\Nc1nc2ccccc2s1)c1cccs1	–	–	–	–	–
Cc1onc(-c2c(F)cccc2Cl)c1-c1nnc(-c2cccc3ccccc23)o1	·	·	–	–	–
CCOC(=O)C1(Cc2cccc(OC)c2)CCN(Cc2ccc3c(c2)OCCO3)CC1	95.3	–	–	–	–
COc1cccc(C(C)NC(=O)Nc2cc(Cl)ccc2OC)c1 (centres undefined)	–	–	–	–	–
CCN1CCN(C(c2ccccc2F)c2nnnn2Cc2ccc3c(c2)OCO3)CC1 (centres undefined)	–	–	–	–	–
Cc1ccc(-c2cc(C(=O)N3CCCc4ccccc43)c3ccccc3n2)cc1	–	–	–	–	–
CC1CC(C)CN(Cc2nc(N)nc(Nc3ccccc3)n2)C1 (centres undefined)	–	–	–	–	–
SMILES	Lmaj promast	MT stabilize HCS	Dynein cargo inh	b-catenin transl	HSV replic up
CCNC(=S)Nc1ccc(-c2nc3ccccc3[nH]2)cc1	–	–	–	–	–
COc1ccccc1N(C)S(=O)(=O)c1ccc(Cl)c(C(=O)NC2=NCCS2)c1	57	–	–	–	–
COc1ccc(-c2cc(C(=O)Nc3cc(C)nn3-c3ccccc3)no2)cc1	–	–	–	–	–
Oc1ccc(Cn2ccnc2)c2cccnc12	99	–	–	–	–
COc1cc(C(=O)N2CCC(n3c(C)nc4cc(F)ccc43)CC2)cc(OC)c1OC	–	–	–	–	–
CCOC(=O)c1ccc(NC(=O)CSc2nnc(CCc3ccc(C)o3)n2-c2ccccc2)cc1	52	–	–	–	–
COc1cccc(N=Nc2c(N)[nH]n3c(=O)c4c(nc23)CCCC4)c1	73.6	–	–	–	–
O=C(Nc1ccc(Br)c(C(F)(F)F)c1)c1ccc(C(F)(F)F)cc1	·	·	–	–	–
CC1CN(C2CCN(C(=O)COc3ccc(Cl)cc3)CC2)CC(C)O1 (centres undefined)	92	–	–	·	–
O=C(Nc1cccnc1)c1cc(-c2ccccc2)on1	–	–	–	–	–
CCOC(=O)CNC(=O)c1c(C)nn(-c2ccccc2)c1Cl	–	–	–	·	–
COc1ccc(N(C(=O)c2ccn[nH]2)C(C(=O)NC(C)(C)C)c2ccc(F)cc2)cc1 (centres undefined)	81	–	–	·	–
CCOc1ccc2[nH]c(=O)c(C(c3nnnn3Cc3ccco3)N3CCC(C)CC3)cc2c1 (centres undefined)	–	–	–	–	–
CC(C)Cn1c(-c2csc3ccccc23)n[nH]c1=S	–	–	–	–	·
CC(NC(=O)OC1CCCCC1)N1C(=O)C2C3C=CC(C3)C2C1=O (centres undefined)	–	–	–	–	–
CN(C)Cc1c(O)ccc2occ(C(=O)c3ccccc3)c12	–	–	–	–	–
CCCN1C(=O)/C(=C/c2c(N3CCNC(=O)C3CC(=O)OCC)nc3c(C)cccn3c2=O)SC1=S (centres undefined)	·	·	–	–	·
N#CC1=C(N)NC(SCC(=O)c2ccc(Br)cc2)=C(C#N)C12CCCCC2	100	–	–	–	–
CNC(CC(=O)c1ccc([N+](=O)[O-])cc1)C(Cl)(Cl)Cl (centres undefined)	100	–	-3.5	–	–
CCCCOc1ccc(C(=O)Nc2ccc(SC(F)F)cc2)cc1OC	71	–	–	–	–
Cc1nn(-c2ccccc2)c(C)c1/C=C/C(=O)OCC(=O)Nc1ncc(Cl)cc1Cl	78	–	–	–	–
C=CCn1c(SCC(=O)Nc2ccc(-c3nc4ccc(C)cc4s3)cc2)nnc1-c1ccncc1	50	–	–	–	–
CCOc1cc(/C=C/c2cc(C(=O)O)c3ccccc3n2)ccc1O	75	–	–	–	–
O=C1/C(=C/c2cccnc2)SC(=S)N1Nc1ccccc1	·	·	–	–	–
CCc1nc2oc3cc(OC)ccc3c(=O)c2c(=O)n1Cc1ccccc1	95	–	–	·	–
SMILES	Lmaj promast	MT stabilize HCS	Dynein cargo inh	b-catenin transl	HSV replic up
O=C(O)CCn1nnc(-c2ccccc2)n1	–	–	–	–	–
Cc1ccc2oc3c(c(=O)c2c1)C(c1ccc(F)cc1)N(CCCN1CCOCC1)C3=O (centres undefined)	–	–	–	·	–
CCOC(=O)C1=C(N)OC2=C(C(=O)CC(C)(C)C2)C1c1cccnc1 (centres undefined)	78	–	–	–	–
Cc1ccc(Nc2nc3ccccc3nc2-n2nc(C)cc2C)cc1	–	–	–	–	–
COC(=O)c1ccc(CN2CCN(Cc3ccccc3)C(CCO)C2)cc1 (centres undefined)	–	–	–	–	–
O=C(C1CCN(S(=O)(=O)c2ccc3c(c2)OCCO3)CC1)N1CCc2ccccc21	–	–	–	–	–
COc1ccc2cc(CN(CC3CCCO3)C(=O)Nc3ccccc3OC)c(=O)[nH]c2c1 (centres undefined)	–	23.2	–	–	–
COc1ccc(/C=N/NC(=O)CN(C2=NS(=O)(=O)c3ccccc32)c2ccccc2)cc1	56.2	–	–	·	–
Nc1nc(CN2CCN(Cc3ccc4c(c3)OCO4)CC2)nc(Nc2ccccc2)n1	72	–	–	–	–
